# Laboratory results as given in PubChem BioAssay.
# A number with no mark means an inactive call. Inconclusive results are not listed. Activity calls are given as the source filed them.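 Rule for the calls, unless noted: active = RAM network inhibition above 8.4% in each of two replicates, 3 SD over the compound average; inconclusive = above 8.4% inhibition in only one replicate; inactive = 8.4% inhibition or less in each replicate.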
# What was measured:
# [1] = S. cerevisiae growth inhibition in permissive medium (OD615), pilot counter-assay for S. cerevisiae lifespan shortening project, permissive growth control (AID 705;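 active = growth inhibition above 25% in both replicates, a cutoff set 3 SD above the mean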); conditions: OD615, 24 h, at 10 µM, active compounds read high
# How it was run: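 Material: engineered DeaD yeast; Compound: one dose 10 µM, DMSO 0.25% final; Detection: absorbance (optical density) at 615 nm; Buffer or medium: permissive raffinose/galactose medium; Timing: 24 h exposure, 30 °C.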
# [2] = S. cerevisiae growth inhibition in restrictive medium, OD615, pilot screen, restrictive growth control, yeast lifespan reduction project (AID 706;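 active = growth inhibition above a set limit, 3 SD over mean compound inhibition, in both replicates, cut at about 43% in these data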;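 note: modified DeaD lifespan yeast strain shifted to restrictive glucose medium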); conditions: OD615, 48 h, at 10 µM, active compounds read high
# How it was run: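 Buffer or medium: restrictive glucose medium (CSMM-D); test system: modified S. cerevisiae; doses: single dose of 10 µM compound final, 0.25% DMSO; schedule: 48 h compound exposure at 30 °C; detection: absorbance (optical density) measured at 615 nm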
# [3] = doxorubicin toxicity protection in MRP-1 cells – H69AR cells, CellTiter-Glo, duplicate, MRP-1 activator project, pilot screen (AID 807;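 active = viability increase at or above a cutoff of the median across tested compounds plus 3 SD, cut at about 8.5% in these data, passing the limit was not always enough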;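 note: compound pretreatment 18-22 h then 72 h combined with doxorubicin; 0% = doxorubicin alone and 100% = vehicle without doxorubicin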); conditions: H69AR viability with doxorubicin, CellTiter-Glo luminescence; at 10 µM; active compounds read high
# [4] = viability of HCT116 without oncogenic beta-catenin – human colon tumor cells, pilot screen (AID 823;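 active = cell viability at or below a set limit in both duplicate runs, the limit being the all-compound median minus 4 SD, cut at about 23% in these data, passing the limit was not always enough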;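 note: 0% = wells killed by 20 µM Hyamine and 100% = untreated DMSO cell wells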); conditions: HCT116 beta-catenin knockout viability, CellTiter-Glo, 60 h; at 10 µM; active compounds read low
# [5] = viability of PTEN-null HCT116 cells – cell-based, HCT116 clonal line, CellTiter-Glo, pilot screen (AID 824;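 active = viability at or below 27.92% in each of two runs, the all-compound median minus 4 SD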;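 note: 0% = 20 µM Hyamine control and 100% = vehicle cell control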); conditions: HCT116 PTEN-deleted viability, 60 h, at 10 µM, active compounds read low
# [6] = RAM pathway blockade in budding yeast – dse1pr::URA3 reporter, 5-FOA selection, pilot screen (AID 869;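 active = inhibition over a set limit, the all-compound mean plus 3 SD, in both replicate runs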;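 note: 0% = DMSO wells with no growth and 100% = 10 µM 1-NA-PP1 with full growth; RAM network block rescues cells from 5-FOA so hits raise OD615 growth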); conditions: S. cerevisiae dse1pr::URA3 5-FOA growth, OD615, 2 d; at 10 µM; active compounds read high; strain carries analog-sensitive mutant Cbk1 kinase
# [7] = RAM signaling pathway blockade in yeast – S. cerevisiae, Pdr1DBD-CYC8 efflux-inhibited sensitized strain, primary screen (AID 1298);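 note: 0% = DMSO untreated cells without growth and 100% = 10 µM 1-NA-PP1 full growth; higher means more yeast growth rescued from 5-FOA killing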; conditions: S. cerevisiae cbk1-as DSE1-URA3 strain, 5-FOA growth OD615, 2 d; at 50 µM; active compounds read high
SMILES,growth inhibition [1],growth inhibition [2],viability increase [3],viability [4],viability [5],inhibition [6],RAM network inhibition [7]
c1cc2c3c(cccc3c1)C(N1CCCCC1)=N2,1.8%,-3.38%,-4.54%,72.1%,74.4%,0.665%,1.88%
COCCn1c(CN(C)Cc2ccccc2)nc2c1c(=O)n(C)c(=O)n2C,-5.71%,8.7%,0.55%,87.8%,91.5%,3.04%,1.53%
CCCCCCNC(=O)C(C(=O)OCC)C1CCCCC1 (stereo unspecified),-4.1%,-1.5%,-1.52%,84%,82.2%,0.15%,3.88%
CCCCC(=O)Nc1nc(C)c(C(C)=O)s1,-13.3%,-2.2%,0.48%,98.8%,88.7%,1.14%,-1%
COc1ccc(C)cc1Nc1cc(C)nc2nc(C)nn12,-8.41%,1.49%,-4.98%,64.4%,57.3%,1.47%,0.57%
COc1ccc(S(=O)(=O)Nc2cc(Cl)ccc2OC)cc1,-12.3%,-21.9%,-6.67%,16.5% (active),17.1% (active),0.78%,6.09%
Cc1ccc2c(CC(=O)O)coc2c1C,3.31%,33.3%,-2.01%,88%,89.5%,-0.555%,-1.19%
COc1ccc(S(=O)(=O)N2CCN(c3cccc(C)c3C)CC2)cc1,-16.7%,-13.3%,1.83%,97.9%,90.5%,1.02%,2.58%
CCOc1nonc1C(=N)/C(C(C)=O)=C(\C)O,-12.6%,-12.1%,-1.06%,104%,98%,1.42%,-0.48%
CCNc1nc2c(c(=O)[nH]c(=O)n2C)n1CC(C)C,-5.42%,-2.34%,-2.15%,106%,100%,0.05%,2.92%
CCCOC(=O)c1ccc(OCC(O)CN2C(=O)NC(C)(C)C2=O)cc1 (stereo unspecified),1.83%,1.78%,-0.77%,96.9%,97.2%,0.14%,0.77%
COc1ccc(C)cc1NC(=O)CSc1nnc(-c2ccc(C)cc2)o1,-8.71%,30.3%,1.15%,91.9%,86.8%,2.09%,5.49%
CCOc1ccc(N(CC(=O)NCc2ccccc2)S(C)(=O)=O)cc1,-0.02%,-4.28%,-1.14%,103%,101%,0.535%,-0.46%
COc1cccc(C2C(C(=O)c3ccco3)=C(O)C(=O)N2CCCN2CCOCC2)c1OC (stereo unspecified),-8.82%,-0.75%,-3.37%,102%,93.5%,1.02%,6.98%
Cc1csc2nc(CNC(=O)C3CC=CCC3C(=O)O)cn12 (stereo unspecified),-3.37%,16.7%,-2.9%,93.7%,94%,2.62%,-0.42%
CCCn1cc(S(=O)(=O)CC(=O)NC2CCCCC2)c2ccccc21,-1.69%,-0.78%,-0.07%,93.2%,101%,1.39%,2.24%
Cn1ccnc1SCC(=O)Nc1cccc(C(F)(F)F)c1,0.76%,10.5%,-4.88%,96.4%,96.8%,0.71%,4.72%
C=CCn1c(SCC(=O)NCc2ccco2)nc2sc3c(c2c1=O)CCC3,-1.65%,0.995%,-4.9%,98.6%,92.6%,2.48%,1.5%
O=C1Nc2ccccc2C(O)(C(=O)N2CCCCC2)N1c1ccccc1 (stereo unspecified),-10.5%,-20.2%,-1.87%,98.9%,92.2%,2.2%,7.2%
CCOC(=O)CN1CC23C=CC(O2)C(C(=O)O)C3C1=O (stereo unspecified),2.83%,-3.85%,0.14%,103%,107%,0.73%,4%
O=C(Nc1ccccc1C1CC1)c1cccs1,-10.4%,-19.7%,1.09%,95%,96.9%,1.16%,0.36%
c1cn(CCCNc2ncnc3nc[nH]c23)cn1,-7.59%,-16.1%,-1.91%,111%,96.2%,0.895%,2.98%
O=C1c2ccccc2C(Nc2ccc3c(c2)OCCO3)N1c1ccccn1 (stereo unspecified),-10.6%,-13.5%,-1.97%,81.5%,85.6%,1.86%,4.05%
CCCCNC(=O)C1c2cc(OC)c(OC)cc2C(=O)N(C)C1c1ccc(OC)cc1 (stereo unspecified),-7.31%,-7.21%,-2.49%,92.5%,98.4%,1.63%,1.97%

SMILES,growth inhibition [1],growth inhibition [2],viability increase [3],viability [4],viability [5],inhibition [6],RAM network inhibition [7]
O=C1c2ccccc2-c2nc3ncnn3c(-c3ccccc3Cl)c21,-6.53%,-0.65%,-3.38%,83.3%,76.9%,0.39%,0.58%
O=C1CC(c2ccco2)CC(O)=C1C=NCC1CCNCC1 (stereo unspecified),-17.1%,-5.49%,1.85%,102%,101%,0.37%,3.8%
Oc1c(C(c2cccs2)N2CCN(c3ccccc3)CC2)sc2ncnn12 (stereo unspecified),-13.2%,-5.4%,12.3% (active),90.9%,89.5%,1.53%,1.45%
Cc1cc(Nc2ccccc2Br)n2nc(C)nc2n1,-3.05%,-13.3%,-2.64%,107%,98.2%,1.9%,-1.82%
CC(=O)N1CCc2cc(C(=O)CN3CCN(c4cccc(Cl)c4)CC3)ccc21,-11%,-7.26%,0.32%,69.3%,76.8%,1.65%,3.12%
CC1CC(C(O)c2ccccn2)C(=O)C(C(O)c2ccccn2)C1 (stereo unspecified),9.67%,-1.25%,-3.28%,97.8%,90.3%,0.35%,-0.58%
CCOC(=O)N1CCN(C(=O)C(C)(C)Oc2ccc(Cl)cc2)CC1,-8.16%,-2.48%,-1.61%,93%,96.1%,0.28%,3.09%
CC(C)(C)SCCNS(=O)(=O)c1ccccc1,-8.9%,6.57%,-0.28%,99.8%,93.4%,2.52%,3.01%
COc1cccc(C2CC(=O)N3CN(c4ccccc4F)CSC3=C2C#N)c1 (stereo unspecified),6.38%,2.71%,-1.76%,102%,94.3%,2.96%,5.8%
Cc1ccc2c(c1)-c1c(cnn1CC(=O)N1CCCN(Cc3ccccc3F)C1)CO2,-0.225%,-1.89%,-2.83%,88.9%,93.1%,1%,1.9%
O=C(Nc1nc2cc3c(cc2s1)OCO3)C1=COCCO1,-9.14%,-31.3%,-6.84%,45.8%,41.3%,1.75%,5.3%
N#CCn1c(C2CCCCC2)nc2ccccc2c1=O,-27%,-22.9%,-4.23%,90.2%,84.5%,0.79%,3.71%
CC(=NCc1cccnc1)C1=C(O)c2ccccc2C1=O,-0.03%,9.76%,-0.85%,97.2%,96.4%,0.665%,-0.3%
CC1(C)CC(=O)C(C=Nc2ccccc2)=C(O)C1,-7.81%,1.81%,-1.32%,98.1%,96.2%,2.92%,1.59%
CC1CCCN(c2nc3c(c(=O)[nH]c(=O)n3C)n2Cc2ccccc2Cl)C1 (stereo unspecified),-15.4%,-35.9%,-5.4%,84.9%,81%,0.485%,9.1%
COc1ccc(CCNc2ncnc3nc[nH]c23)cc1OC,0.1%,20%,-3.11%,82.8%,84.7%,0.57%,1.46%
O=C(N1CCOCC1)N1CCN(c2ccccc2F)CC1,-0.135%,0.07%,-2.64%,97.9%,99.7%,0.325%,4.21%
CCOc1ccc(Cn2nnc(C(=O)NCCc3ccccc3)c2N)cc1,1.4%,2.79%,10.7% (active),96.9%,89.9%,2.5%,4.53%
COCCN(CCOC)Cc1c(C)[nH]c2c(C)c(C)ccc2c1=O,-16.2%,-9.49%,-1.96%,96.8%,100%,2.54%,3.28%
Nc1cc(-c2cccc(F)c2)nn1S(=O)(=O)c1cccc2nsnc12,-5.94%,-7.52%,-2.16%,68.5%,65.7%,2.71%,0.98%
COc1ccc(C2c3sc(=O)[nH]c3SC3C(=O)N(c4ccccc4)C(=O)C32)cc1 (stereo unspecified),-6.11%,12.6%,0.68%,99.9%,99.3%,2.98%,5.53%
COc1cc(C(=O)Nc2ccc(S(=O)(=O)N3CCCCC3C)cc2)cc(OC)c1OC (stereo unspecified),-18.5%,-16.6%,-4.48%,69.9%,65.7%,1.7%,4.51%
Cc1ccc(N2CC(C(=O)Nc3cccc(F)c3)CC2=O)cc1 (stereo unspecified),-13.3%,-5.71%,0.09%,90.6%,103%,-0.185%,8.04%
COc1cccc(C(=O)Nc2ccc3nc(N4CCOCC4)cc(C)c3c2)c1,-7.63%,0.38%,-6.58%,95.7%,85.9%,0.845%,2.45%
